Data taken from ChEMBL document CHEMBL1137365, “1,4,5,6-tetrahydropyrrolo[3,4-c]pyrazoles: identification of a potent Aurora kinase inhibitor with a favorable antitumor kinase inhibition profile” (J Med Chem, 2006).
pEC50, pIC50: −log10 of the molar value. Activity calls are given as the source filed them. No cut-off for these calls is given here.

Columns and labels:
Aurora kinase A = target: T1, Aurora kinase A (Homo sapiens, UniProt O14965); experiment: Inhibition of Aurora A kinase
T1 sequence (O14965 whole entry): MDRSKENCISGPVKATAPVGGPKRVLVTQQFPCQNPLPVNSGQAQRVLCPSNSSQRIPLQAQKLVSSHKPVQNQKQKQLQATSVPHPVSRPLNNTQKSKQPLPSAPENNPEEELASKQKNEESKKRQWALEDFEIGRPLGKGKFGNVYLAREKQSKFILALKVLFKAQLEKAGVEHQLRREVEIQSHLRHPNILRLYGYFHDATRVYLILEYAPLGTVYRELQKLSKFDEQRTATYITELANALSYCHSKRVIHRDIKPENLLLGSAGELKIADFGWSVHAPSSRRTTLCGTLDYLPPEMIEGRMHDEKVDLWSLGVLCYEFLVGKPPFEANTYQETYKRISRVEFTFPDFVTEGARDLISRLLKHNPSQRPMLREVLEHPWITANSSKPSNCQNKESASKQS

HCT-116 [1] = experiment: Antiproliferative activity against HCT116 cells; format: functional, cell-based; conditions: Homo sapiens
Outline: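 HCT-116 human colon carcinoma cells; proliferation IC50 taken from dose-response curves, reported as the mean of at least three independent determinations.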

HCT-116 [2] = experiment: Cell cycle arrest in HCT116 cells by accumulation at G2/M phase; format: functional, cell-based; conditions: Homo sapiens
Aurora kinase B = Aurora kinase B (Homo sapiens, UniProt Q96GD4); experiment: Inhibition of Aurora B kinase
Sequence of Aurora kinase B (Q96GD4 whole entry): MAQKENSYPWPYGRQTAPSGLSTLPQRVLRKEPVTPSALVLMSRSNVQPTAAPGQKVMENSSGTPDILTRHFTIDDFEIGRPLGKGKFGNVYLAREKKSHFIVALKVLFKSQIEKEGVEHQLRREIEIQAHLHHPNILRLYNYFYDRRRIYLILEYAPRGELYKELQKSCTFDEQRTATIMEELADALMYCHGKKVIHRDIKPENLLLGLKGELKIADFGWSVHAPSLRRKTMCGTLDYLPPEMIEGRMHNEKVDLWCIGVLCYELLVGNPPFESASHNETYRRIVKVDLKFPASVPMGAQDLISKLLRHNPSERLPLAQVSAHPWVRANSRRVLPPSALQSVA
Outline: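 Biochemical Aurora-B kinase inhibition; IC50 reported as the mean of at least three individual determinations.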

[3] = Aqueous solubility at pH 5.5; format: physicochemical
Outline: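 Aqueous solubility measured on the hydrochloride salt at pH 5.5.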

HCT-116 [4] = experiment: Inhibition of histone h3 phosphorylation in HCT116 cells by Western blot analysis; format: functional, cell-based; conditions: Homo sapiens
Outline: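 HCT-116 cells probed by Western blot for histone H3 phosphorylated at serine 10. α-Tubulin antibody used as the loading control.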

MCF7 = experiment: Antiproliferative activity against MCF7 cells; format: functional, cell-based; conditions: Homo sapiens
Outline: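 IC50 taken from dose-response curves of cell proliferation; each reported value is the mean of three or more independent curves.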

HL-60 [5] = experiment: Body weight loss of SCID mouse xenografted with HL60 cells at 30 mg/kg, iv after 5 days; format: functional
HL-60 [6] = experiment: Antitumor activity against HL60 cells xenografted in SCID mouse at 7.5 to 30 mg/kg, iv after 5 days; format: functional; conditions: dose mg/kg 7.5-30
Outline: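 SCID mice carrying HL-60 human tumor xenografts. Dosed iv twice daily for 5 days (bid × 5) at 7.5 to 30 mg/kg. Tumor growth inhibition followed over time.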

HeLa = experiment: Antiproliferative activity against HeLa cells; format: functional, cell-based; conditions: Homo sapiens
A2780 = experiment: Antiproliferative activity against A2780 cells; format: functional, cell-based; conditions: Homo sapiens
[7] = target: Serine/threonine-protein kinase NIM1 (Homo sapiens, UniProt Q8IY84); experiment: Inhibition of NIM1
Sequence of Serine/threonine-protein kinase NIM1 (Q8IY84 whole entry): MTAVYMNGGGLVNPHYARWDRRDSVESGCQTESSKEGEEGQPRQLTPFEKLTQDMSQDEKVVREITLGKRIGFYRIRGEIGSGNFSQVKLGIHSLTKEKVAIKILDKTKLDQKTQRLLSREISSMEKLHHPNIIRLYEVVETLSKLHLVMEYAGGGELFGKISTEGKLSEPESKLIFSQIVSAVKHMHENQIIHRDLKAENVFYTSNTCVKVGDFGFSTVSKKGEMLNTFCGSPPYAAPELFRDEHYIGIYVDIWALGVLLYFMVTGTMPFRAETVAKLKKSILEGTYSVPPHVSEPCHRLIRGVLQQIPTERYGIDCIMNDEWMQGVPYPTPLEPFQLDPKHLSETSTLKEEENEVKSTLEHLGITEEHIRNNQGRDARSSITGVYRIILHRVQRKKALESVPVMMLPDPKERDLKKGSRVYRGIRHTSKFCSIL

[8] = target: T2, Inhibitor of nuclear factor kappa-B kinase subunit beta (Homo sapiens, UniProt O14920); experiment: Inhibition of IKK2
T2 sequence (O14920 whole entry): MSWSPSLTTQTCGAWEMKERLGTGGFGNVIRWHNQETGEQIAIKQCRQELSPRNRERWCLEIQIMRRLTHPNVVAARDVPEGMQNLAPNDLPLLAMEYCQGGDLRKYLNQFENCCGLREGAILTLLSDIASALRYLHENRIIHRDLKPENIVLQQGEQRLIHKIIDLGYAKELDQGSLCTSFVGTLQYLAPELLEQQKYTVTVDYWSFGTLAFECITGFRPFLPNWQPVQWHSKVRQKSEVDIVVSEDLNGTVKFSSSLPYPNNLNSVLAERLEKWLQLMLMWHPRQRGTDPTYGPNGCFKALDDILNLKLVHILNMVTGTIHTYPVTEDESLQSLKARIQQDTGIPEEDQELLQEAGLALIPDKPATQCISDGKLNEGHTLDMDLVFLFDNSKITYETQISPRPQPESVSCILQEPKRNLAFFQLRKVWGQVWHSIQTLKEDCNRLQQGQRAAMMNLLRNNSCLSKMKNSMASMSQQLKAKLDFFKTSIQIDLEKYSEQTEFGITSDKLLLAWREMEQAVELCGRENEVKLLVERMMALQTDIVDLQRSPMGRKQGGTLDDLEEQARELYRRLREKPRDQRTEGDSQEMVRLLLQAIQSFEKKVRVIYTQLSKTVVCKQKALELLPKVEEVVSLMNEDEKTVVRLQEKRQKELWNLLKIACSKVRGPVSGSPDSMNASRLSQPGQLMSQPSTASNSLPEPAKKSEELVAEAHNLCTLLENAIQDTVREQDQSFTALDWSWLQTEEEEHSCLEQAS

Aurora kinase C = target: T3, Aurora kinase C (Homo sapiens, UniProt Q9UQB9); experiment: Inhibition of Aurora C kinase
T3 sequence (Q9UQB9 whole entry): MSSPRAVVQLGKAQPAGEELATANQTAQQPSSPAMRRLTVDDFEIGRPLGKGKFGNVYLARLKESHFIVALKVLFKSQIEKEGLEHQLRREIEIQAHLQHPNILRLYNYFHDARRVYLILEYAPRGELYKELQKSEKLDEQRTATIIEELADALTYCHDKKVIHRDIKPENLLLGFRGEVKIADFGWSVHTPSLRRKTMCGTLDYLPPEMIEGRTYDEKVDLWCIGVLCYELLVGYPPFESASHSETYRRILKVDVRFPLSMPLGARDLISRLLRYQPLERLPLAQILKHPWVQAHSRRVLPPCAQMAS

[9] = Volume of distribution in CD1 mouse at 10 mg/kg, iv; format: ADME, organism-based; set-up: dose 10 mg/kg, route intravenous; conditions: in vivo, read-out: Vss
Outline: (§1)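 Plasma levels followed up to 6 h post-dose. Parameters estimated individually for three mice (M1–M3) and reported as mean and SD.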

[10] = Clearance in CD1 mouse at 10 mg/kg, iv; format: ADME, organism-based; set-up: dose 10 mg/kg, route intravenous; conditions: in vivo; outline: as §1
[11] = target: T4, Serine/threonine-protein kinase SULU (Caenorhabditis elegans, UniProt P46549); experiment: Inhibition of SULU
T4 sequence (P46549 whole entry): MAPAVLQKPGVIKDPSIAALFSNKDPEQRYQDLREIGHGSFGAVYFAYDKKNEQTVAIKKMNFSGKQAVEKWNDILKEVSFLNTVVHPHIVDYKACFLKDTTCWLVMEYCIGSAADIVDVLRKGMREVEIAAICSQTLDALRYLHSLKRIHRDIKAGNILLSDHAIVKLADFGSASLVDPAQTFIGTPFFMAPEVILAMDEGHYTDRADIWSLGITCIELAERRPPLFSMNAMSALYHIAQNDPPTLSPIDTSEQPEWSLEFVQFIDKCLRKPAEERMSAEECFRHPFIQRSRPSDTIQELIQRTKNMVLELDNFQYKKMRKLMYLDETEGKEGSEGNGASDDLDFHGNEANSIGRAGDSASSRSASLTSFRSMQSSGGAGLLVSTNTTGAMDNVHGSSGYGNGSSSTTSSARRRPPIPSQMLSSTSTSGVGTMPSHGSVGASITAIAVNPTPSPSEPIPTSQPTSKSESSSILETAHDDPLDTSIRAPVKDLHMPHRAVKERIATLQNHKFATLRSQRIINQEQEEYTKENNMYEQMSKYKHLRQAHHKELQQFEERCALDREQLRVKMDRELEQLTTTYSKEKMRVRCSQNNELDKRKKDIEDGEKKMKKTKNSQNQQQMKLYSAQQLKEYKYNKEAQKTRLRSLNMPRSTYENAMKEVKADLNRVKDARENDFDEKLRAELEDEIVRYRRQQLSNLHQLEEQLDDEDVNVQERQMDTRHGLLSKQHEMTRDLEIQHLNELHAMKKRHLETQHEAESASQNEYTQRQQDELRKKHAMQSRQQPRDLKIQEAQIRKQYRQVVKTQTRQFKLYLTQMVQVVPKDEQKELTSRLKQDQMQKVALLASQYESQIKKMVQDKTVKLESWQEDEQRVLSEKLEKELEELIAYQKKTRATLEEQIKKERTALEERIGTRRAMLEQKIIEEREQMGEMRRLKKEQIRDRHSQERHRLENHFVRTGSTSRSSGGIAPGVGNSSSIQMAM

[12] = AUC in CD1 mouse at 10 mg/kg, iv; format: ADME, organism-based; set-up: dose 10 mg/kg, route intravenous; conditions: plasma; outline: as §1
[13] = Cmax in CD1 mouse at 10 mg/kg, iv; format: ADME, organism-based; set-up: dose 10 mg/kg, route intravenous; conditions: in vivo; outline: as §1
[14] = Terminal half life in CD1 mouse at 10 mg/kg, iv; format: ADME, organism-based; set-up: dose 10 mg/kg, route intravenous; conditions: in vivo, read-out: beta t1/2 (converted); outline: as §1
[15] = target: T5, Tyrosine-protein kinase ZAP-70 (Homo sapiens, UniProt P43403); experiment: Inhibition of ZAP70
T5 sequence (P43403 whole entry): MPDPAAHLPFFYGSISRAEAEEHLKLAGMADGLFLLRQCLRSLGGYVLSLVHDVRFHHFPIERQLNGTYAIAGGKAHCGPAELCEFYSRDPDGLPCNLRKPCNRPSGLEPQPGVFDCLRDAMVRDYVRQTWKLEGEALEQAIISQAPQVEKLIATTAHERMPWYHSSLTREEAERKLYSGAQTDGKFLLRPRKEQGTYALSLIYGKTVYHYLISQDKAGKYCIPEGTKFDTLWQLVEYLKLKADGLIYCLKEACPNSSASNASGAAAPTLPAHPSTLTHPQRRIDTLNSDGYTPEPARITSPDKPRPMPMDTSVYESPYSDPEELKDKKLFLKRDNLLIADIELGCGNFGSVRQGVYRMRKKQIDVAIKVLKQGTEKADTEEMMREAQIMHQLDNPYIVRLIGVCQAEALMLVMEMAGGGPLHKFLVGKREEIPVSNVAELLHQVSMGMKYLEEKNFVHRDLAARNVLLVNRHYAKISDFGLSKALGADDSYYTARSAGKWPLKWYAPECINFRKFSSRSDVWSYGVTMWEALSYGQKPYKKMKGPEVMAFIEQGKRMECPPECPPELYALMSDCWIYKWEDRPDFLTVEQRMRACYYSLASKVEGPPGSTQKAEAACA

[16] = target: Vascular endothelial growth factor receptor 3 (Homo sapiens, UniProt P35916); experiment: Inhibition of VEGFR3
Sequence of Vascular endothelial growth factor receptor 3 (P35916 whole entry): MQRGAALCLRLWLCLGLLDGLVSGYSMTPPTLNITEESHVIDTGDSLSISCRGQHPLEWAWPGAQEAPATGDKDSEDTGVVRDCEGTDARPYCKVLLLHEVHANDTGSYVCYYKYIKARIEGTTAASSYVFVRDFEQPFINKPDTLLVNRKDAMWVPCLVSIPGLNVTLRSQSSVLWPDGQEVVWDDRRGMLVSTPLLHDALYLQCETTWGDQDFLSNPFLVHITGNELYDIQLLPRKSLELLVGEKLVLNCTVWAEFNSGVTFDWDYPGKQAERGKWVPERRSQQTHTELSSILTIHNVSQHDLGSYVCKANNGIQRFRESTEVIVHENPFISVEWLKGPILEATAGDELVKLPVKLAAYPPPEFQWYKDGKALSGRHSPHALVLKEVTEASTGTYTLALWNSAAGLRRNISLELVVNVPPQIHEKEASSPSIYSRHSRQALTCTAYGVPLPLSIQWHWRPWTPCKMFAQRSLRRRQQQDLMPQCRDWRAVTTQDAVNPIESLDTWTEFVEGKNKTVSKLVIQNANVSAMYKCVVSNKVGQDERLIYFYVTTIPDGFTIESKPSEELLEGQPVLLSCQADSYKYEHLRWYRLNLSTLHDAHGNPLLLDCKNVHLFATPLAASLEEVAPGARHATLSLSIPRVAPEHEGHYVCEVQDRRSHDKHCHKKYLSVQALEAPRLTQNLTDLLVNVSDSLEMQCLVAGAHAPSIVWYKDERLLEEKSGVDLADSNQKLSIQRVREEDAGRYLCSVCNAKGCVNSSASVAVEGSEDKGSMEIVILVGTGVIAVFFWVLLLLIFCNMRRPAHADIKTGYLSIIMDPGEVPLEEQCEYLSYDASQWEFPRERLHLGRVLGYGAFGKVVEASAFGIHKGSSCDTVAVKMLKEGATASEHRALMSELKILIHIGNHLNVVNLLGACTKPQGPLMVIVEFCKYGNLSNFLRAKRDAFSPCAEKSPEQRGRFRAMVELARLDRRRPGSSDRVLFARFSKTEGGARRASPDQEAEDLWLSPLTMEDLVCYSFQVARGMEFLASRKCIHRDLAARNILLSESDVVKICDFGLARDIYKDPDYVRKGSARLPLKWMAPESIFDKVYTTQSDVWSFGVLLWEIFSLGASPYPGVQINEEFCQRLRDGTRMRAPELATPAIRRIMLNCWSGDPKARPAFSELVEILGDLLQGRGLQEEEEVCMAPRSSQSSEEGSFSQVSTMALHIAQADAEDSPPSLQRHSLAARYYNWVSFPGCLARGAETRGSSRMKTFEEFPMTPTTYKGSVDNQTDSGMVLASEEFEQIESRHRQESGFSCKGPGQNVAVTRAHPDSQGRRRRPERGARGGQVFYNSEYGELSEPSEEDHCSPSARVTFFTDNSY

[17] = target: T6, 3-phosphoinositide-dependent protein kinase 1 (Homo sapiens, UniProt O15530); experiment: Inhibition of PDK1
T6 sequence (O15530 whole entry): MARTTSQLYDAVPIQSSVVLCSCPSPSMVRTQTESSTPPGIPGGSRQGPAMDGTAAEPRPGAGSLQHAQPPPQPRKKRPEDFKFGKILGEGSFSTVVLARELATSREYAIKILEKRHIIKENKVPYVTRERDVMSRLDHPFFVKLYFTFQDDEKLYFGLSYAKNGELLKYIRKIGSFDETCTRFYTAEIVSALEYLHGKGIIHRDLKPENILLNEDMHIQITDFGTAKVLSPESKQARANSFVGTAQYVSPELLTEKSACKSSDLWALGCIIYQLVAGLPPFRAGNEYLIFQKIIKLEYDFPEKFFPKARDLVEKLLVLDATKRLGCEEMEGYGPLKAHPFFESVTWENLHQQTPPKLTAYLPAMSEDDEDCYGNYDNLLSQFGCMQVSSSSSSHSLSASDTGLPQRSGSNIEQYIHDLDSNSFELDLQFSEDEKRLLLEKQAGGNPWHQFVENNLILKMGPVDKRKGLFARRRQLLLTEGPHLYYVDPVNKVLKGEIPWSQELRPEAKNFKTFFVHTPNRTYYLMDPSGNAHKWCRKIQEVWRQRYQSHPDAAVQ

`CN1CCN(c2ccc(C(=O)Nc3n[nH]c4c3CN(C(=O)Cc3ccccc3)C4)cc2)CC1` showed a pIC50 (Aurora kinase A) of 6.89, a pIC50 (HCT-116 [1]) of 6.66 and a pEC50 (HCT-116 [2]) of 6.30.
In the case of `C[C@H](C(=O)N1Cc2n[nH]c(NC(=O)c3ccc(N4CCN(C)CC4)cc3)c2C1)c1ccccc1`, the pIC50 (Aurora kinase B) was 5.92 and the pIC50 (Aurora kinase A) was 6.34.
Work on `CN1CCN(c2ccc(C(=O)Nc3n[nH]c4c3CN(C(=O)[C@H](F)c3ccccc3)C4)cc2)CC1` yielded a pIC50 (Aurora kinase B) of 6.52, a pIC50 (Aurora kinase A) of 8.05 and a pIC50 (HCT-116 [1]) of 7.30. For the same molecule, the pEC50 (HCT-116 [2]) was 6.96.
With `CN1CCN(c2ccc(C(=O)Nc3n[nH]c4c3CN(C(=O)[C@H](O)c3ccccc3)C4)cc2)CC1` the pIC50 (Aurora kinase B) was 7.32, the pIC50 (Aurora kinase A) was 8.22 and the pIC50 (HCT-116 [1]) was 7.01. The pEC50 (HCT-116 [2]) was < 6.70.
For `C[C@@H](C(=O)N1Cc2[nH]nc(NC(=O)c3ccc(N4CCN(C)CC4)cc3)c2C1)c1ccccc1`, the pIC50 (Aurora kinase B) was 7.00, the pIC50 (Aurora kinase A) was 7.62 and the pIC50 (HCT-116 [1]) was 7.68. It also gave a pEC50 (HCT-116 [2]) of 7.00.
With `CO[C@@H](C(=O)N1Cc2n[nH]c(NC(=O)c3ccc(N4CCN(C)CC4)cc3)c2C1)c1ccccc1.Cl` the solubility [3] was > 15 mg/mL.
For `CO[C@@H](C(=O)N1Cc2[nH]nc(NC(=O)c3ccc(N4CCN(C)CC4)cc3)c2C1)c1ccccc1` [DANUSERTIB], the Activity (HCT-116 [4]) was “Active”, the pIC50 (MCF7) was 7.10 and the Activity (HL-60 [5]) was 16%. For the same molecule, the TGI (HL-60 [6]) was 98%, the pIC50 (HeLa) was 6.85 and the pIC50 (HCT-116 [1]) was 7.51. It also gave a pIC50 (A2780) of 7.55 and a pEC50 (HCT-116 [2]) of 7.10.
For `CO[C@@H](C(=O)N1Cc2n[nH]c(NC(=O)c3ccc(N4CCN(C)CC4)cc3)c2C1)c1ccccc1` [DANUSERTIB], the pIC50 [7] was < 5.00, the pIC50 [8] was < 5.00 and the pIC50 (Aurora kinase C) was 7.21. The Vd [9] was 3.7 L/kg, the clearance [10] was 60 mL/min/kg and the pIC50 [11] was < 5.00. For the same molecule, the AUC [12] was 6.5 µM·h, the Cmax [13] was 9.6 µM and the half-life [14] was 1.4 h. The pIC50 [15] was < 5.00, the pIC50 [16] was 6.79 and the pIC50 [17] was < 5.00.
